Test results reported in ChEMBL document CHEMBL1154078, “Synthesis of novel purine nucleosides towards a selective inhibition of human butyrylcholinesterase” (Bioorg Med Chem, 2009).
Activity calls are given as the source filed them. No cut-off for these calls is given here.

tested on: not listed separately; assay: Cytotoxicity against human A549 cells assessed as cell viability at 200 ug/mL after 24 hrs by MTT assay relative to control; type: cell-based; conditions: read-out: Activity
In short: (§1)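 A549 cells seeded, left 24 h to attach, then exposed to compound for 24 h. Hydrogen peroxide served as positive control and pure solvent as negative control. At 48 h of culture, MTT added to a final concentration of 0.5 mg/mL and incubated 3 h. Medium removed, cells washed twice, formazan dissolved in DMSO with shaking for 20 min at room temperature.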

| Compound | viability at 24 h, 200 ug/mL |
| --- | --- |
| CO[C@H]1O[C@@H]([C@H](N=[N+]=[N-])C(=O)OCc2ccccc2)[C@@H](OCc2ccccc2)[C@@]2(OCc3ccccc3)[C@@H](OCc3ccccc3)CO[C@@H]12 | 47.9% |
| CC(=O)Nc1nc(Cl)c2c(ncn2[C@@H]2O[C@@H]([C@H](N=[N+]=[N-])C(=O)OCc3ccccc3)[C@@H](OCc3ccccc3)[C@@]3(OCc4ccccc4)[C@@H](OCc4ccccc4)CO[C@@H]23)n1 | 51.3% |
| CO[C@H]1O[C@@H]([C@@H](O)C(=O)OCc2ccccc2)[C@@H](OCc2ccccc2)[C@@]2(OCc3ccccc3)[C@@H](OCc3ccccc3)CO[C@@H]12 | 63.6% |
| COC(=O)[C@H](N=[N+]=[N-])[C@@H]1O[C@@H](n2cnc3nc(NC(C)=O)nc(Cl)c32)[C@@H]2OC[C@H](OCc3ccccc3)[C@]2(OCc2ccccc2)[C@@H]1OCc1ccccc1 | 52.3% |

tested on: not listed separately; assay: Cytotoxicity against human A549 cells assessed as cell viability at 2 ug/mL after 24 hrs by MTT assay relative to control; type: cell-based; conditions: read-out: Activity; in short: as §1

| Compound | viability at 24 h, 2 ug/mL |
| --- | --- |
| CO[C@H]1O[C@@H]([C@H](N=[N+]=[N-])C(=O)OCc2ccccc2)[C@@H](OCc2ccccc2)[C@@]2(OCc3ccccc3)[C@@H](OCc3ccccc3)CO[C@@H]12 | 71.2% |
| CC(=O)Nc1nc(Cl)c2c(ncn2[C@@H]2O[C@@H]([C@H](N=[N+]=[N-])C(=O)OCc3ccccc3)[C@@H](OCc3ccccc3)[C@@]3(OCc4ccccc4)[C@@H](OCc4ccccc4)CO[C@@H]23)n1 | 82.2% |
| CO[C@H]1O[C@@H]([C@@H](O)C(=O)OCc2ccccc2)[C@@H](OCc2ccccc2)[C@@]2(OCc3ccccc3)[C@@H](OCc3ccccc3)CO[C@@H]12 | 81.6% |
| COC(=O)[C@H](N=[N+]=[N-])[C@@H]1O[C@@H](n2cnc3nc(NC(C)=O)nc(Cl)c32)[C@@H]2OC[C@H](OCc3ccccc3)[C@]2(OCc2ccccc2)[C@@H]1OCc1ccccc1 | 99.9% |

tested on: not listed separately; assay: Cytotoxicity against human A549 cells assessed as cell viability at 20 ug/mL after 24 hrs by MTT assay relative to control; type: cell-based; conditions: read-out: Activity; in short: as §1

| Compound | viability at 24 h, 20 ug/mL |
| --- | --- |
| CO[C@H]1O[C@@H]([C@H](N=[N+]=[N-])C(=O)OCc2ccccc2)[C@@H](OCc2ccccc2)[C@@]2(OCc3ccccc3)[C@@H](OCc3ccccc3)CO[C@@H]12 | 73.9% |
| CC(=O)Nc1nc(Cl)c2c(ncn2[C@@H]2O[C@@H]([C@H](N=[N+]=[N-])C(=O)OCc3ccccc3)[C@@H](OCc3ccccc3)[C@@]3(OCc4ccccc4)[C@@H](OCc4ccccc4)CO[C@@H]23)n1 | 46.9% |
| CO[C@H]1O[C@@H]([C@@H](O)C(=O)OCc2ccccc2)[C@@H](OCc2ccccc2)[C@@]2(OCc3ccccc3)[C@@H](OCc3ccccc3)CO[C@@H]12 | 67.2% |
| COC(=O)[C@H](N=[N+]=[N-])[C@@H]1O[C@@H](n2cnc3nc(NC(C)=O)nc(Cl)c32)[C@@H]2OC[C@H](OCc3ccccc3)[C@]2(OCc2ccccc2)[C@@H]1OCc1ccccc1 | 69.3% |

molecular target: T1, Cholinesterase (Homo sapiens, UniProt P06276); assay: Inhibition of BChE in human serum assessed as hydrolysis of butyrylthiocholine at 10 ug/mL by Ellman's method; conditions: not given
In short: (§2)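 Human serum BChE (0.44 U/mL solution) in 0.1 M phosphate buffer pH 8.0 with S-butyrylthiocholine iodide and DTNB. Absorbance at 410 nm followed kinetically for 4 min at 30 °C, at least four replicates. Inhibition % = 100 − 100·V/V_max, where V_max comes from blanks without inhibitor; one-sided t-test. IC50 obtained by non-linear regression of the dose–response, given as mean ± SEM.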

T1 sequence (P06276 whole entry): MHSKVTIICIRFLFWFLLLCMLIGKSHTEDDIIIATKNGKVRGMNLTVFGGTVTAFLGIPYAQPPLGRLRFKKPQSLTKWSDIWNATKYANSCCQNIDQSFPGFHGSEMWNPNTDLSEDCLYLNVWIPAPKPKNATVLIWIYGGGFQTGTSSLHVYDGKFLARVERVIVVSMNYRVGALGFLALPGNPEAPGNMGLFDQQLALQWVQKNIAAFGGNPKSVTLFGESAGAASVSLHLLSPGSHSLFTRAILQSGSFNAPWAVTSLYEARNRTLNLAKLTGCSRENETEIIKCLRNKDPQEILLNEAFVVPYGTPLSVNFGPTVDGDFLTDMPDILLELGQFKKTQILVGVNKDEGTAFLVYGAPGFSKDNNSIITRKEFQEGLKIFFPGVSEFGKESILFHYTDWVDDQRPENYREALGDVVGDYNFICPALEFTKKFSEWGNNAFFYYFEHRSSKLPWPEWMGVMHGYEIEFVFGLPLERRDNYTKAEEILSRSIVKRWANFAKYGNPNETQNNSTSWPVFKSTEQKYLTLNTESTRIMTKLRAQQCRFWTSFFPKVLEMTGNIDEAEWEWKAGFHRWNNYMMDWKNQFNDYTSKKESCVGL

| Compound | inhibition |
| --- | --- |
| CO[C@H]1O[C@@H]([C@H](N=[N+]=[N-])C(=O)OCc2ccccc2)[C@@H](OCc2ccccc2)[C@@]2(OCc3ccccc3)[C@@H](OCc3ccccc3)CO[C@@H]12 | 64% |
| CC(=O)Nc1nc(Cl)c2c(ncn2[C@@H]2O[C@@H]([C@H](N=[N+]=[N-])C(=O)OCc3ccccc3)[C@@H](OCc3ccccc3)[C@@]3(OCc4ccccc4)[C@@H](OCc4ccccc4)CO[C@@H]23)n1 | 34% |
| CO[C@H]1O[C@@H]([C@@H](O)C(=O)OCc2ccccc2)[C@@H](OCc2ccccc2)[C@@]2(OCc3ccccc3)[C@@H](OCc3ccccc3)CO[C@@H]12 | 56% |

tested on: not listed separately; assay: Cytotoxicity against human A549 cells assessed as cell viability at 2000 ug/mL after 24 hrs by MTT assay relative to control; type: cell-based; conditions: read-out: Activity; in short: as §1

| Compound | viability at 24 h, 2000 ug/mL |
| --- | --- |
| CO[C@H]1O[C@@H]([C@H](N=[N+]=[N-])C(=O)OCc2ccccc2)[C@@H](OCc2ccccc2)[C@@]2(OCc3ccccc3)[C@@H](OCc3ccccc3)CO[C@@H]12 | 25% |
| CC(=O)Nc1nc(Cl)c2c(ncn2[C@@H]2O[C@@H]([C@H](N=[N+]=[N-])C(=O)OCc3ccccc3)[C@@H](OCc3ccccc3)[C@@]3(OCc4ccccc4)[C@@H](OCc4ccccc4)CO[C@@H]23)n1 | 7.32% |
| CO[C@H]1O[C@@H]([C@@H](O)C(=O)OCc2ccccc2)[C@@H](OCc2ccccc2)[C@@]2(OCc3ccccc3)[C@@H](OCc3ccccc3)CO[C@@H]12 | 36% |
| COC(=O)[C@H](N=[N+]=[N-])[C@@H]1O[C@@H](n2cnc3nc(NC(C)=O)nc(Cl)c32)[C@@H]2OC[C@H](OCc3ccccc3)[C@]2(OCc2ccccc2)[C@@H]1OCc1ccccc1 | 21.3% |

molecular target: T1, Cholinesterase; assay: Inhibition of BChE in human serum assessed as hydrolysis of butyrylthiocholine at 100 ug/mL by Ellman's method; type: cell-free; conditions: not given; in short: as §2

| Compound | inhibition |
| --- | --- |
| CO[C@H]1O[C@@H]([C@H](N=[N+]=[N-])C(=O)OCc2ccccc2)[C@@H](OCc2ccccc2)[C@@]2(OCc3ccccc3)[C@@H](OCc3ccccc3)CO[C@@H]12 | 91% |
| CC(=O)Nc1nc(Cl)c2c(ncn2[C@@H]2O[C@@H]([C@H](N=[N+]=[N-])C(=O)OCc3ccccc3)[C@@H](OCc3ccccc3)[C@@]3(OCc4ccccc4)[C@@H](OCc4ccccc4)CO[C@@H]23)n1 | 81% |
| CO[C@H]1O[C@@H]([C@@H](O)C(=O)OCc2ccccc2)[C@@H](OCc2ccccc2)[C@@]2(OCc3ccccc3)[C@@H](OCc3ccccc3)CO[C@@H]12 | 95% |

tested on: not listed separately; assay: Cytotoxicity against human A549 cells assessed as cell viability at 0.2 ug/mL after 24 hrs by MTT assay relative to control; type: cell-based; conditions: read-out: Activity; in short: as §1

| Compound | viability at 24 h, 0.2 ug/mL |
| --- | --- |
| CO[C@H]1O[C@@H]([C@H](N=[N+]=[N-])C(=O)OCc2ccccc2)[C@@H](OCc2ccccc2)[C@@]2(OCc3ccccc3)[C@@H](OCc3ccccc3)CO[C@@H]12 | 90.2% |
| CC(=O)Nc1nc(Cl)c2c(ncn2[C@@H]2O[C@@H]([C@H](N=[N+]=[N-])C(=O)OCc3ccccc3)[C@@H](OCc3ccccc3)[C@@]3(OCc4ccccc4)[C@@H](OCc4ccccc4)CO[C@@H]23)n1 | 88.5% |
| CO[C@H]1O[C@@H]([C@@H](O)C(=O)OCc2ccccc2)[C@@H](OCc2ccccc2)[C@@]2(OCc3ccccc3)[C@@H](OCc3ccccc3)CO[C@@H]12 | 91.9% |
| COC(=O)[C@H](N=[N+]=[N-])[C@@H]1O[C@@H](n2cnc3nc(NC(C)=O)nc(Cl)c32)[C@@H]2OC[C@H](OCc3ccccc3)[C@]2(OCc2ccccc2)[C@@H]1OCc1ccccc1 | 103% |

molecular target: T1, Cholinesterase; assay: Inhibition of BChE in human serum assessed as hydrolysis of butyrylthiocholine at 0.1 ug/mL by Ellman's method; conditions: not given; in short: as §2

| Compound | inhibition |
| --- | --- |
| CO[C@H]1O[C@@H]([C@H](N=[N+]=[N-])C(=O)OCc2ccccc2)[C@@H](OCc2ccccc2)[C@@]2(OCc3ccccc3)[C@@H](OCc3ccccc3)CO[C@@H]12 | 15% |

molecular target: T1, Cholinesterase; assay: Inhibition of BChE in human serum assessed as hydrolysis of butyrylthiocholine by Ellman's method; type: cell-free; conditions: not given
In short: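 Human serum BChE (0.44 U/mL solution) in 0.1 M phosphate buffer pH 8.0 with S-butyrylthiocholine iodide and DTNB. Absorbance at 410 nm followed kinetically for 4 min at 30 °C, at least four replicates. IC50 obtained by non-linear regression of the dose–response, given as mean ± SEM.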

| Compound | IC50 |
| --- | --- |
| CO[C@H]1O[C@@H]([C@H](N=[N+]=[N-])C(=O)OCc2ccccc2)[C@@H](OCc2ccccc2)[C@@]2(OCc3ccccc3)[C@@H](OCc3ccccc3)CO[C@@H]12 | 4.2 µM |
| CC(=O)Nc1nc(Cl)c2c(ncn2[C@@H]2O[C@@H]([C@H](N=[N+]=[N-])C(=O)OCc3ccccc3)[C@@H](OCc3ccccc3)[C@@]3(OCc4ccccc4)[C@@H](OCc4ccccc4)CO[C@@H]23)n1 | 22 µM |
| CO[C@H]1O[C@@H]([C@@H](O)C(=O)OCc2ccccc2)[C@@H](OCc2ccccc2)[C@@]2(OCc3ccccc3)[C@@H](OCc3ccccc3)CO[C@@H]12 | 16.1 µM |

molecular target: T2, Acetylcholinesterase (Bos taurus) (UniProt P23795); assay: Inhibition of AChE in bovine erythrocytes assessed as hydrolysis of acetylthiocholine by Ellman's method; conditions: not given
T2 sequence (whole entry): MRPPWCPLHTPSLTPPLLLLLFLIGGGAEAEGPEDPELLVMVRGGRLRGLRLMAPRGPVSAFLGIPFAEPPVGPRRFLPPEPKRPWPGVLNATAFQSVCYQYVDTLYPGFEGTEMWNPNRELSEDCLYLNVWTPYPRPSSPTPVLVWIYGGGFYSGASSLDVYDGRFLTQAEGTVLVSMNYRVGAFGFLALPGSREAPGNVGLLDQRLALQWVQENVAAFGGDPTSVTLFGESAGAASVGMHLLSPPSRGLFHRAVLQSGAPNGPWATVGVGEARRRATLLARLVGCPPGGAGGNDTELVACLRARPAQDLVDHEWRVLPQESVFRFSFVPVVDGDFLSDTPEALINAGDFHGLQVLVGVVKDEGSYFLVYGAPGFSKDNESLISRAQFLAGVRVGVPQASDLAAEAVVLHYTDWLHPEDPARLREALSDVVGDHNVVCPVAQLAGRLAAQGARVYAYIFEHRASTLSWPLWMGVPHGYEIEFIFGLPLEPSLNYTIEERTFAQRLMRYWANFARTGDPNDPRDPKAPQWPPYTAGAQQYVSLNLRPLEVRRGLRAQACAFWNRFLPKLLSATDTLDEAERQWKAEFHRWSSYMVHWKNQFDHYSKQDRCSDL
In short: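 Bovine erythrocyte AChE (1.32 U/mL solution) in 0.1 M phosphate buffer pH 8.0 with acetylthiocholine iodide and DTNB. Yellow product read kinetically at 410 nm for 4 min at 30 °C. Rates compared with no-inhibitor V_max; inhibition % = 100 − 100·V/V_max. At least four replicates. One-sided t-test against 0% inhibition.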

| Compound | inhibition |
| --- | --- |
| CO[C@H]1O[C@@H]([C@H](N=[N+]=[N-])C(=O)OCc2ccccc2)[C@@H](OCc2ccccc2)[C@@]2(OCc3ccccc3)[C@@H](OCc3ccccc3)CO[C@@H]12 | inactive |
| CC(=O)Nc1nc(Cl)c2c(ncn2[C@@H]2O[C@@H]([C@H](N=[N+]=[N-])C(=O)OCc3ccccc3)[C@@H](OCc3ccccc3)[C@@]3(OCc4ccccc4)[C@@H](OCc4ccccc4)CO[C@@H]23)n1 | inactive |
| CO[C@H]1O[C@@H]([C@@H](O)C(=O)OCc2ccccc2)[C@@H](OCc2ccccc2)[C@@]2(OCc3ccccc3)[C@@H](OCc3ccccc3)CO[C@@H]12 | inactive |
| COC(=O)[C@H](N=[N+]=[N-])[C@@H]1O[C@@H](n2cnc3nc(NC(C)=O)nc(Cl)c32)[C@@H]2OC[C@H](OCc3ccccc3)[C@]2(OCc2ccccc2)[C@@H]1OCc1ccccc1 | inactive |

molecular target: T1, Cholinesterase; assay: Inhibition of BChE in human serum assessed as hydrolysis of butyrylthiocholine at 1 ug/mL by Ellman's method; type: cell-free; conditions: not given; in short: as §2

| Compound | inhibition |
| --- | --- |
| CO[C@H]1O[C@@H]([C@H](N=[N+]=[N-])C(=O)OCc2ccccc2)[C@@H](OCc2ccccc2)[C@@]2(OCc3ccccc3)[C@@H](OCc3ccccc3)CO[C@@H]12 | 36% |
| CC(=O)Nc1nc(Cl)c2c(ncn2[C@@H]2O[C@@H]([C@H](N=[N+]=[N-])C(=O)OCc3ccccc3)[C@@H](OCc3ccccc3)[C@@]3(OCc4ccccc4)[C@@H](OCc4ccccc4)CO[C@@H]23)n1 | 9% |
| CO[C@H]1O[C@@H]([C@@H](O)C(=O)OCc2ccccc2)[C@@H](OCc2ccccc2)[C@@]2(OCc3ccccc3)[C@@H](OCc3ccccc3)CO[C@@H]12 | 7% |
